Consider one compound from ChEMBL document CHEMBL3272012, “5-(Tetradecyloxy)-2-furancarboxylic acid and related hypolipidemic fatty acid-like alkyloxyarylcarboxylic acids” (J Med Chem, 1977).

For series [1], the system named is Rattus norvegicus. In words: Hypolipidemic activity in Wistar rat assessed as reduction in plasma triglyceride level at 96 umol/kg/day administered through diet for 10 days. The format is functional. The conditions noted are these: 240 h.
Series [2] concerns Rattus norvegicus. In words: Hypolipidemic activity in Wistar rat assessed as reduction in plasma cholesterol level at 193 umol/kg/day administered through diet for 10 days. It counts as functional. The conditions noted are these: 240 h. The gist of the method:
(§1)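 Young male Wistar rats, 170-190 g at start, in groups of six, given compound mixed into Purina Lab Chow ad libitum for 4 or 10 days as stated. Daily dose was calculated from food consumption and body weight. Plasma was taken by cardiac puncture at the end and cholesterol measured by automated procedure. Results are % reduction versus a concurrent untreated control group, with Student's t test.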

For series [3], the system named is Rattus norvegicus. The series is described as follows: Increase in cholesterol level in Wistar rat liver at 193 umol/kg/day administered through diet for 10 days. The conditions noted are these: in vivo, po, 240 h. The format is ADME, organism-based.
In series [4] the test system is Rattus norvegicus. The series is described as follows: Increase in liver weight in Wistar rat at 193 umol/kg/day administered through diet for 10 days. The format is ADME, organism-based. The conditions noted are these: in vivo, po, 240 h.
Series [5] concerns Rattus norvegicus. In words: Hypolipidemic activity in Wistar rat assessed as reduction in plasma cholesterol level at 96 umol/kg/day administered through diet for 10 days. It counts as functional. The conditions noted are these: 240 h. A digest of the protocol:
(§2)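 Young male Wistar rats, 170-190 g initial weight, six per group, fed drug mixed thoroughly into Purina Lab Chow ad libitum for the stated days; daily dose calculated from food consumption and body weight. Bled by cardiac puncture at end; plasma cholesterol and triglycerides by automated procedures, expressed as percent reduction versus simultaneous untreated controls; Student's t test.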

Series [6] relates to Rattus norvegicus. The series is described as follows: Hypolipidemic activity in Wistar rat assessed as reduction in plasma cholesterol level at 358 umol/kg/day administered through diet for 10 days. The format is functional. The conditions noted are these: 240 h. A digest of the protocol:
as §1

Series [7] deals with Rattus norvegicus. In words: Hypolipidemic activity in Wistar rat assessed as reduction in plasma triglyceride level at 358 umol/kg/day administered through diet for 10 days. The conditions noted are these: 240 h. It counts as functional. A digest of the protocol: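 Young male Wistar rats, 170-190 g at start, six per group, given compound mixed into Purina Lab Chow, fed ad libitum for 4 or 10 days. Daily dose calculated from food consumption and body weight. Rats bled by cardiac puncture at end of treatment. Plasma triglycerides determined by automated procedure. Expressed as percent reduction versus a concurrent untreated control group, Student's t test.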

Series [8] deals with Rattus norvegicus. In words: Hypolipidemic activity in Wistar rat assessed as reduction in plasma triglyceride level at 193 umol/kg/day administered through diet for 10 days. The format is functional. The conditions noted are these: 240 h. A digest of the protocol: as §2
In series [9] the test system is Rattus norvegicus. In words: Increase in liver weight in Wistar rat at 96 umol/kg/day administered through diet for 10 days. The conditions noted are these: in vivo, po, 240 h. The format is ADME, organism-based.
In series [10] the test system is Rattus norvegicus. The series is described as follows: Increase in cholesterol level in Wistar rat liver at 96 umol/kg/day administered through diet for 10 days. The conditions noted are these: in vivo, po, 240 h. It counts as ADME, organism-based.
Series [11] concerns Rattus norvegicus. In words: Increase in liver weight in Wistar rat at 358 umol/kg/day administered through diet for 10 days. It counts as ADME, organism-based. The conditions noted are these: in vivo, po, 240 h.
Series [12] relates to Rattus norvegicus. The series is described as follows: Increase in cholesterol level in Wistar rat liver at 358 umol/kg/day administered through diet for 10 days. The format is ADME, organism-based. The conditions noted are these: in vivo, po, 240 h.

The structures appear in SMILES notation.

In general, inhibition in vivo refers to how much of the control response was suppressed. As for `CCCCCCCCCCCCCCOc1ccc(C(=O)CC(=O)OCC)cc1`, the inhibition in vivo at 96 µmol/kg turned out to be 44% in series [1] and 13% in series [5]. Besides, the inhibition in vivo at 193 µmol/kg in [2] was 20%; in [8], 43%. For the same compound, the Activity in series [3] is given as 11%; in series [4], 1%; in [9] it was 1%; in [10], 0%; in series [11], 3%; in series [12], 10%. The inhibition in vivo at 358 µmol/kg is 30% in [6] and 59% in series [7].
